The source made the active and inactive calls. No cut-off for these calls is given here.
Tests used:
[1] = Inhibition of CDK4/Cyclin D (unknown origin) expressed in baculovirus infected insect Sf9 cells using human pRB as substrate in presence of [gamma-32P]ATP
[2] = target: Cyclin-dependent kinase 1/cyclin B1 (Homo sapiens, UniProt P06493); experiment: Inhibition of CDK1/Cyclin B (unknown origin) expressed in baculoviral infected insect Sf9 cells using histone H1 as substrate in presence of [gamma-33P]ATP; assay type: cell-based
Cyclin-dependent kinase 1/cyclin B1, sequence (P06493 whole entry): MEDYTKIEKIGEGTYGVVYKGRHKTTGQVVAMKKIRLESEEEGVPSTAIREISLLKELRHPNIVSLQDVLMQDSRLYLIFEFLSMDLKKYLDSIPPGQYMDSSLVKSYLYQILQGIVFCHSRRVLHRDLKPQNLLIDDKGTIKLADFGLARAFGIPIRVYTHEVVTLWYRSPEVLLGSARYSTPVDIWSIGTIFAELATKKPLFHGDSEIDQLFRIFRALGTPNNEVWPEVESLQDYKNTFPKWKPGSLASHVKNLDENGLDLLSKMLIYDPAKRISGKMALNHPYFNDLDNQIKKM
Cyclin-dependent kinase 1/cyclin B1, sequence (P14635 whole entry, further chain): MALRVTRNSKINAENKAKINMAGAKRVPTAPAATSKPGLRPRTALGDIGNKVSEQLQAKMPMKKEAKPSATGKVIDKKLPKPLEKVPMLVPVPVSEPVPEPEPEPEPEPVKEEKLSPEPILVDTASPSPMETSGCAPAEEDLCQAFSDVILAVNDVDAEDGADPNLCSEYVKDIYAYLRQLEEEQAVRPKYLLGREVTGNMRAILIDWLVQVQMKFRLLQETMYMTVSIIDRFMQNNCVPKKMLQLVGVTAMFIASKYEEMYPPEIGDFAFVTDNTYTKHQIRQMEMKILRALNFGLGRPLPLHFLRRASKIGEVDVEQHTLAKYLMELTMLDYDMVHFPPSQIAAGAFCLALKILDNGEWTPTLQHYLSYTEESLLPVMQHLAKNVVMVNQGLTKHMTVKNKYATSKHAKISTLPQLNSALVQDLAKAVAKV

[3] = target: Cyclin-dependent kinase 4/cyclin D1 (Homo sapiens, UniProt P11802); experiment: Inhibition of CDK4/Cyclin D1 (unknown origin) using RPPTLSPIPHIPR peptide as substrate in presence of [gamma-33P]ATP; assay type: protein-complex assay
Cyclin-dependent kinase 4/cyclin D1, sequence (P11802 whole entry): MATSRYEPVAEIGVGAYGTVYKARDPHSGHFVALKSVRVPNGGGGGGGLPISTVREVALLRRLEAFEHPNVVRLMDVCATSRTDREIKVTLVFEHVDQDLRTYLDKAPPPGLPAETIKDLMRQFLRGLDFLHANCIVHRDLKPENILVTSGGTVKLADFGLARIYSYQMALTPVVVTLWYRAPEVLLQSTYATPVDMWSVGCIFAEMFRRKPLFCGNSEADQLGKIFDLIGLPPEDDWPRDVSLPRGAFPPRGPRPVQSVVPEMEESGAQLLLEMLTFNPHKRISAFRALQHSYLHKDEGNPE
Cyclin-dependent kinase 4/cyclin D1, sequence (P24385 whole entry, further chain): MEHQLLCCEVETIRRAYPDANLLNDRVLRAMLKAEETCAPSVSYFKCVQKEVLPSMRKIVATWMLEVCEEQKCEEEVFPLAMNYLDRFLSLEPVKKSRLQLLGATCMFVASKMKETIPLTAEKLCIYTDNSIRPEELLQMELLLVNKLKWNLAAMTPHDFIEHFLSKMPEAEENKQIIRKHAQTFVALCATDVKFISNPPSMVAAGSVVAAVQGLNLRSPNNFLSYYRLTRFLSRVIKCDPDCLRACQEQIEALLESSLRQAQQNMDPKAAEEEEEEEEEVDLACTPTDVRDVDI

[4] = target: Cyclin-dependent kinase 5/CDK5 activator 1 (Homo sapiens, UniProt Q00535); experiment: Inhibition of CDK5/p35NCK (unknown origin) using histone H1 as substrate in presence of [gamma-33P]ATP; assay type: protein-complex assay
Cyclin-dependent kinase 5/CDK5 activator 1, sequence (Q00535 whole entry): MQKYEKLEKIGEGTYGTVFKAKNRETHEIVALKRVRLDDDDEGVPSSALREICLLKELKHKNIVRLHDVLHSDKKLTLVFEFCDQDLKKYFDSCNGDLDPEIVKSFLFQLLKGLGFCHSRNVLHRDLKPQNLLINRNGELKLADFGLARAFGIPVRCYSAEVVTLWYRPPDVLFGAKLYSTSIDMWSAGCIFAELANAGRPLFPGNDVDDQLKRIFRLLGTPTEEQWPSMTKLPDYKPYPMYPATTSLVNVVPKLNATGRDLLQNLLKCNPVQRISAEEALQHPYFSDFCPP
Cyclin-dependent kinase 5/CDK5 activator 1, sequence (Q15078 whole entry, further chain): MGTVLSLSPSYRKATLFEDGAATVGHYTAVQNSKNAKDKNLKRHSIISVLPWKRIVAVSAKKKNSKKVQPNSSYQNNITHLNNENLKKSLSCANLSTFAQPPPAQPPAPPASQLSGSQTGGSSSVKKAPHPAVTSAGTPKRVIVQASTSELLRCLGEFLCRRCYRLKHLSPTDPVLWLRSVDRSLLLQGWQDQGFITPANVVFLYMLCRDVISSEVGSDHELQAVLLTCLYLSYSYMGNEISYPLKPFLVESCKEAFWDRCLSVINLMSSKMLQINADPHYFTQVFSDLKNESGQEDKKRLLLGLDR

CDK7/Cyclin H/MNAT1 = CDK7/Cyclin H/MNAT1 (Homo sapiens, UniProt P50613); experiment: Inhibition of CDK7/Cyclin H/MAT1 (unknown origin) using (YSPTSPS)2KK peptide as substrate in presence of [gamma-33P]ATP; assay type: protein-complex assay
CDK7/Cyclin H/MNAT1, sequence (P51946 whole entry): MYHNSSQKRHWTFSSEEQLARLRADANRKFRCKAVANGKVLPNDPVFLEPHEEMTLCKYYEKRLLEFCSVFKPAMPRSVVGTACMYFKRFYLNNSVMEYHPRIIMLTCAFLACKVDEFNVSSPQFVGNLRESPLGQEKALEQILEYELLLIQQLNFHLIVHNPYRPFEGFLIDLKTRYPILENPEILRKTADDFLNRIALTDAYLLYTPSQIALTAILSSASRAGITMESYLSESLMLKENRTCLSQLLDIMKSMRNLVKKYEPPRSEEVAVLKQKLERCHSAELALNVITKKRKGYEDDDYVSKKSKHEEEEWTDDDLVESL
CDK7/Cyclin H/MNAT1, sequence (P50613 whole entry): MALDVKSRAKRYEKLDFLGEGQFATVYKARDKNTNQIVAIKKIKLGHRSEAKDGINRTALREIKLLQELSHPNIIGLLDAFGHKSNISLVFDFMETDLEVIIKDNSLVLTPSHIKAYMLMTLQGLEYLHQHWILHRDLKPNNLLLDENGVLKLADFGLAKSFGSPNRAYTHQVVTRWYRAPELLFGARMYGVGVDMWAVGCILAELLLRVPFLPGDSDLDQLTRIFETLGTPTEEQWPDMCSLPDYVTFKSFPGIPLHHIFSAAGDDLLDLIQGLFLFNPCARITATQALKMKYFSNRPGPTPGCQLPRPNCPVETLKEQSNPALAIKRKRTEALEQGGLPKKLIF
CDK7/Cyclin H/MNAT1, sequence (P51948 whole entry, further chain): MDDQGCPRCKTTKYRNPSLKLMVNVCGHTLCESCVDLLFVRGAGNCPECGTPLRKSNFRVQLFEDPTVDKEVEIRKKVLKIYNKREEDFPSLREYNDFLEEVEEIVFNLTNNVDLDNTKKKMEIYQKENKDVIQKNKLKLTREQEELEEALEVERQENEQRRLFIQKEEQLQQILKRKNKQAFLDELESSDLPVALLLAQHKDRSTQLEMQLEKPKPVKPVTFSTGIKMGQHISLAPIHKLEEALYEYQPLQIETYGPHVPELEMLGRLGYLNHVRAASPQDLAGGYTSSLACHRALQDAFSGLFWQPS

[5] = target: Cyclin-dependent kinase 2/cyclin E1 (Homo sapiens, UniProt P24941); experiment: Inhibition of CDK2/Cyclin E (unknown origin) expressed in baculoviral infected insect Sf9 cells using histone H1 as substrate in presence of [gamma-33P]ATP
K562 [6] = experiment: Cytotoxicity against human K562 cells assessed as cell viability after 72 hrs by fluorescence microplate reader method; assay type: functional, cell-based; conditions: K562, 72 h
Method in brief: (§1)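 Cells were exposed to three-fold compound dilutions in triplicate for 72 h. Viability was read after adding Calcein AM, as live-cell fluorescence at 485/538 nm (excitation/emission).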

MCF7 [7] = experiment: Cytotoxicity against human MCF7 cells assessed as cell viability after 72 hrs by fluorescence microplate reader method; assay type: functional, cell-based; conditions: MCF7, 72 h; method in brief: as §1
[8] = Cytotoxicity against human G361 cells assessed as cell viability after 72 hrs by fluorescence microplate reader method; assay type: functional, cell-based; conditions: G-361, 72 h; method in brief: as §1
G-361 [9] = experiment: Induction of apoptosis in human G361 cells assessed as activation of caspases-3/7 at 50 uM using Ac-DEVD-AMC as substrate after 6 hrs by fluorescence microplate reader method relative to control; assay type: functional
Method in brief: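 G361 cells were seeded at 20,000 cells/well overnight, then treated with compound for 24 h. A 3x caspase-3/7 buffer (HEPES pH 7.4, NaCl, KCl, MgCl2, EGTA, Nonidet P40, CHAPS, sucrose, DTT, PMSF) containing Ac-DEVD-AMC substrate was added, and plates were incubated at 37 °C. Fluorescence at 346/442 nm was read after 6 h and expressed relative to untreated control.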

HeLa = experiment: Cytotoxicity against human HeLa cells assessed as cell viability after 72 hrs by fluorescence microplate reader method; assay type: functional, cell-based; method in brief: as §1
CCRF-CEM = experiment: Cytotoxicity against human CEM cells assessed as cell viability after 72 hrs by fluorescence microplate reader method; assay type: functional, cell-based; method in brief: as §1
[10] = Cytotoxicity against human HCT116 cells assessed as cell viability after 72 hrs by fluorescence microplate reader method; assay type: functional, cell-based; conditions: HCT-116, 72 h; method in brief: as §1
K562 [11] = experiment: Cytotoxicity against human K562 cells assessed as cell viability at 50 uM after 72 hrs by fluorescence microplate reader method; assay type: functional; conditions: K562, 72 h, read-out: Activity
MCF7 [12] = experiment: Cytotoxicity against human MCF7 cells assessed as cell viability at 50 uM after 72 hrs by fluorescence microplate reader method; assay type: functional; conditions: MCF7, 72 h, read-out: Activity
[13] = Cytotoxicity against human G361 cells assessed as cell viability at 50 uM after 72 hrs by fluorescence microplate reader method; assay type: functional; conditions: G-361, 72 h, read-out: Activity
MCF7 [14] = experiment: Cell cycle arrest in BrdU pulse labeled human MCF7 cells assessed as accumulation at G1 phase after 24 hrs by propidium iodide staining based flow cytometry; assay type: functional
CDK9/cyclin T1 = CDK9/cyclin T1 (Homo sapiens, UniProt P50750); experiment: Inhibition of CDK9/Cyclin T1 (unknown origin) using (YSPTSPS)2KK peptide as substrate in presence of [gamma-33P]ATP; assay type: protein-complex assay
CDK9/cyclin T1, sequence (O60563 whole entry): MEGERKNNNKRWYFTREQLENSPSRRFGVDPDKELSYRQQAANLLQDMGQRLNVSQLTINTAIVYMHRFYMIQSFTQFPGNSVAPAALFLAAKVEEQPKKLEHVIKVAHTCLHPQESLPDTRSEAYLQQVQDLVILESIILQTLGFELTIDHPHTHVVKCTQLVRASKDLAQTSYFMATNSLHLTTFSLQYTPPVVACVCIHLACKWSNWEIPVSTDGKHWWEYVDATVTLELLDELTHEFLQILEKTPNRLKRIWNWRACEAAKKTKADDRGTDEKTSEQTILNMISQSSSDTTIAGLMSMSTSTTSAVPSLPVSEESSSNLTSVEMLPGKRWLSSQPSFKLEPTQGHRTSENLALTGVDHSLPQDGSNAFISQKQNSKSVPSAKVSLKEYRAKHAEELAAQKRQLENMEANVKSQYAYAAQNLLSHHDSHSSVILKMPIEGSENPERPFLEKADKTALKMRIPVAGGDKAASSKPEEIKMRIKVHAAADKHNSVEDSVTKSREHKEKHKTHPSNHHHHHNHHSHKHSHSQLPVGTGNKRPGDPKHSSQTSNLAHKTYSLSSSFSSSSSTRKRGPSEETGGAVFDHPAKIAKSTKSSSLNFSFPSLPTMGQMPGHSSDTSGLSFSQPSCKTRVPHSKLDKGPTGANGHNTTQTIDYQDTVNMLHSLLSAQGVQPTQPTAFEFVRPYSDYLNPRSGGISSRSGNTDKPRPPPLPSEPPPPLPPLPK
CDK9/cyclin T1, sequence (P50750 whole entry): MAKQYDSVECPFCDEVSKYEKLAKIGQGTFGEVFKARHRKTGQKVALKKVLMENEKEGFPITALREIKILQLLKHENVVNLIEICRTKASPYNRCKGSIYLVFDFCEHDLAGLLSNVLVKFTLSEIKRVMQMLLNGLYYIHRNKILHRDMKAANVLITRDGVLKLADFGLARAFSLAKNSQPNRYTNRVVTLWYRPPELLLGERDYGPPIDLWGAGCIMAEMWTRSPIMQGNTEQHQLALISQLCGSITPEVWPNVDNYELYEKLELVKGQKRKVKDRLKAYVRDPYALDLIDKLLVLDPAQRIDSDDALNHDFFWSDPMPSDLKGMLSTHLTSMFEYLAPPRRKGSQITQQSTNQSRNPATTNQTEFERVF

[15] = Cell cycle arrest in BrdU pulse labeled human G361 cells assessed as accumulation at sub G1 phase at 20 uM after 24 hrs by propidium iodide staining based flow cytometry (reference value: 0.8%); assay type: functional; conditions: G-361
[16] = Cell cycle arrest in BrdU pulse labeled human G361 cells assessed as accumulation at sub G1 phase at 40 uM after 24 hrs by propidium iodide staining based flow cytometry (reference value: 0.8%); assay type: functional; conditions: G-361
[17] = Cell cycle arrest in BrdU pulse labeled human G361 cells assessed as accumulation at sub G1 phase at 60 uM after 24 hrs by propidium iodide staining based flow cytometry (reference value: 0.8%); assay type: functional; conditions: G-361
[18] = Cell cycle arrest in BrdU pulse labeled human G361 cells assessed as accumulation at sub G1 phase at 80 uM after 24 hrs by propidium iodide staining based flow cytometry (reference value: 0.8%); assay type: functional; conditions: G-361
[19] = Cell cycle arrest in BrdU pulse labeled human G361 cells assessed as accumulation at sub G1 phase after 24 hrs by propidium iodide staining based flow cytometry; assay type: functional; conditions: G-361
[20] = Cell cycle arrest in BrdU pulse labeled human G361 cells assessed as accumulation at G1 phase after 24 hrs by propidium iodide staining based flow cytometry; assay type: functional; conditions: G-361
[21] = Cell cycle arrest in BrdU pulse labeled human G361 cells assessed as accumulation at G2/M phase after 24 hrs by propidium iodide staining based flow cytometry; assay type: functional; conditions: G-361
[22] = Downregulation of Rb levels in human G361 cells after 24 hrs by immunoblotting analysis; assay type: functional, cell-based; conditions: G-361
Method in brief: (§2)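 G361 cells treated 24 h, harvested into Laemmli sample buffer. Proteins separated by SDS-PAGE, electroblotted to nitrocellulose, blocked, probed overnight with specific primary antibodies, then peroxidase-conjugated secondary antibodies. Tubulin served as loading control.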

[23] = Downregulation of cyclin A1 levels in human G361 cells at 20 to 80 uM after 24 hrs by immunoblotting analysis; assay type: functional, cell-based; conditions: G-361; method in brief: as §2
[24] = Downregulation of cyclin B1 levels in human G361 cells at 20 to 80 uM after 24 hrs by immunoblotting analysis; assay type: functional, cell-based; conditions: G-361; method in brief: as §2
[25] = target: T1, Cyclin-dependent kinase 2/cyclin E1 (Homo sapiens) (UniProt P24864+P24941); experiment: Inhibition of CDK2/Cyclin E in human G361 cells assessed as suppression of RB phosphorylation at S807/811 at 50 uM after 4 hrs by immunoblotting analysis; assay type: cell-based; conditions: G-361
Method in brief: (§3)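 G361 cells synchronized with nocodazole (3 ng/mL, 16 h), then treated 4 h. Phosphorylated CDK substrates detected by immunoblotting, with tubulin as equal-loading control.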

[26] = target: T1, Cyclin-dependent kinase 2/cyclin E1 (Homo sapiens); experiment: Inhibition of CDK2/Cyclin E in human G361 cells assessed as suppression of RB phosphorylation at S780 at 50 uM after 4 hrs by immunoblotting analysis; assay type: cell-based; conditions: G-361; method in brief: as §3
[27] = target: T1, Cyclin-dependent kinase 2/cyclin E1 (Homo sapiens); experiment: Inhibition of CDK2/Cyclin E in human G361 cells assessed as suppression of PP1alpha phosphorylation at T320 at 50 uM after 4 hrs by immunoblotting analysis; assay type: cell-based; conditions: G-361; method in brief: as §3
[28] = target: T1, Cyclin-dependent kinase 2/cyclin E1 (Homo sapiens); experiment: Inhibition of CDK2/Cyclin E in human G361 cells assessed as suppression of nucleophosmin phosphorylation at T199 at 50 uM after 4 hrs by immunoblotting analysis; assay type: cell-based; conditions: G-361; method in brief: as §3
[29] = Downregulation of Mcl-1 protein level in human G361 cells at 20 to 80 uM after 24 hrs by immunoblotting analysis; assay type: functional, cell-based; conditions: G-361; method in brief: as §2
[30] = Upregulation of Bax protein level in human G361 cells at 20 to 80 uM after 24 hrs by immunoblotting analysis; assay type: functional, cell-based; conditions: G-361; method in brief: as §2
[31] = Upregulation of Bak protein level in human G361 cells at 20 to 80 uM after 24 hrs by immunoblotting analysis; assay type: functional, cell-based; conditions: G-361; method in brief: as §2
[32] = Upregulation of Bid protein level in human G361 cells at 20 to 80 uM after 24 hrs by immunoblotting analysis; assay type: functional, cell-based; conditions: G-361; method in brief: as §2
G-361 [33] = experiment: Induction of apoptosis in human G361 cells assessed as activation of caspases-3/7 at 20 to 80 uM using Ac-DEVD-AMC as substrate after 24 hrs by fluorimetric analysis; assay type: functional, cell-based
Method in brief: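 Lysates cleared at 10 000 g, 30 min, 4 °C, equalized for protein, then incubated 3 h with Ac-DEVD-AMC in 25 mM PIPES, 2 mM EGTA, 2 mM MgCl2, 5 mM DTT, pH 7.3. Fluorescence read at 355/460 nm, normalized to untreated control.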

MCF7 [34] = experiment: Cell cycle arrest in BrdU pulse labeled human MCF7 cells assessed as accumulation at G2/M phase after 24 hrs by propidium iodide staining based flow cytometry; assay type: functional

For `O=C1c2ccccc2-[n+]2ccc3c([nH]c4ccccc43)c21` [FASCAPLYSIN CHLORIDE], the IC50 [1] was 0.35 µM.
For `COc1ccccc1-c1cc(Nc2cccc(CS(N)(=O)=O)c2)ncn1`, the IC50 [2] was 3.95 µM, the IC50 [3] was 3.16 µM and the IC50 [4] was 4.96 µM. For the same compound, the IC50 (CDK7/Cyclin H/MNAT1) was > 20 µM.
`c1cnc2[nH]c(-c3cnnn3CCCc3c[nH]c4ncccc34)cc2c1` showed an IC50 ([5]; read-out: IC50) of 2 µM, an IC50 ([5]; read-out: pIC50 (converted)) of 2 µM and an IC50 (K562 [6]) of 39.9 µM. For the same compound, the IC50 (MCF7 [7]) was > 25 µM, the IC50 [8] was 31.5 µM and the “fold change (FC)” value (G-361 [9]) was 13.8. For the same compound, the IC50 (HeLa) was > 50 µM, the IC50 (CCRF-CEM) was 31 µM and the IC50 [10] was > 50 µM. It also gave a viability at 50 µM (K562 [11]) of 57.4%, a viability at 50 µM (MCF7 [12]) of 55.4% and a viability at 50 µM [13] of 32.4%. The IC50 [2] was 11.5 µM, the Activity (MCF7 [14]) was “Active” and the IC50 [3] was 9 µM. The IC50 [4] was 10.7 µM, the IC50 (CDK7/Cyclin H/MNAT1) was > 50 µM and the IC50 (CDK9/cyclin T1) was 9 µM. For the same compound, the Activity [15] was 2.4%, the Activity [16] was 10% and the Activity [17] was 22.1%. The Activity [18] was 34.7%, the Activity [19] was “Dose-dependent effect” and the Activity [20] was “Active”. The Activity [21] was “Active”, the Activity [22] was “Dose-dependent effect” and the Activity [23] was “Active”. For the same compound, the Activity [24] was “Active”, the inhibition [25] was “Active” and the inhibition [26] was “Active”. For the same compound, the inhibition [27] was “Active”, the inhibition [28] was “Active” and the Activity [29] was “Active”. For the same compound, the Activity [30] was “Active”, the Activity [31] was “Active” and the Activity [32] was “Active”. The Activity (G-361 [33]) was “Active” and the Activity (MCF7 [34]) was “Active”.
